Experimental data published in ChEMBL document CHEMBL1152541, “Staurosporine tethered peptide ligands that target cAMP-dependent protein kinase (PKA): optimization and selectivity profiling” (Bioorg Med Chem, 2009).
Blank lines part the entries; values can stand above or below the compound they belong to. *1 amine or outer side, *2 acyl side, *3 side chain or, on linkers, in order; H or OH if unused. Where a SMILES comes first, the peptide text is derived from it. Bridges are numbered along the chain shown (N, C = ends). [ ]: non-standard residue; d: D form. The star is where a group is joined. Staurosporine = CO[C@@H]1[C@H](N(C)*)C[C@H]2O[C@]1(C)n1c3ccccc3c3c4c(c5c6ccccc6n2c5c31)C(=O)NC4; Suc = O=C(CCC(=O)[*:2])[*:1]; Dap = NC[C@H](N)C(=O)O; βAla = NCCC(=O)O

Tests used:
[1] = target: Phosphatidylinositol 4-phosphate 3-kinase C2 domain-containing subunit beta (Homo sapiens) (UniProt O00750); assay: Binding affinity to human PIK3C2beta at 500 nM by cell-based competition binding assay relative to control in presence of DTT
[2] = target: T1, Tyrosine-protein kinase ZAP-70 (Homo sapiens) (UniProt P43403); assay: Binding affinity to human ZAP70 at 500 nM by cell-based competition binding assay relative to control in presence of DTT
T1 sequence (whole entry): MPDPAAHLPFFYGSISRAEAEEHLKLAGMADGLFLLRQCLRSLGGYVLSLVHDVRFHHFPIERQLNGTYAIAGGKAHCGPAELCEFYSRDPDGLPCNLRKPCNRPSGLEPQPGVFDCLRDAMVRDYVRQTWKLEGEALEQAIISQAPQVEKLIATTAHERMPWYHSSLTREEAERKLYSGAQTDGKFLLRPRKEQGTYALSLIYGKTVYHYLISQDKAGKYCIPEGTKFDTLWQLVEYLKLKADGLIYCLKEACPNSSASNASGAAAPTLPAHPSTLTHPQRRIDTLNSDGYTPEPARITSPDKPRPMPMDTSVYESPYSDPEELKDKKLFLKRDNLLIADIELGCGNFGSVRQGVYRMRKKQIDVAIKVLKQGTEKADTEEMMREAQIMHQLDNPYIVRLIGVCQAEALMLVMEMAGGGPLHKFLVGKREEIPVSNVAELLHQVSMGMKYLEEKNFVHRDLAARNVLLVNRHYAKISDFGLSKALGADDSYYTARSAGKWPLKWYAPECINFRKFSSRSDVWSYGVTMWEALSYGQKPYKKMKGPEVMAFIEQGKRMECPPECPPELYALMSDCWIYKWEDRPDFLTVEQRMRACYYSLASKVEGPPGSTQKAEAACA

[3] = target: Tyrosine-protein kinase ABL1 (Homo sapiens) (UniProt P00519); assay: Binding affinity to human ABL1 at 500 nM by cell-based competition binding assay relative to control in presence of DTT
Method in brief: (§1)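 Kinase binding profiling ran on a commercial (Ambit) competitive binding screen against a panel of 90 kinases. The screen used reducing conditions with 7.5 mM DTT. To withstand the DTT, the bivalent ligand was tested as its amide isostere, with the disulfide replaced. A staurosporine derivative carrying a 3 β-alanine linker was run as the reference compound.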

[4] = target: Mitogen-activated protein kinase 8 (Homo sapiens) (UniProt P45983); assay: Binding affinity to human JNK1 at 500 nM by cell-based competition binding assay relative to control in presence of DTT
Method in brief: (§2)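 Competition binding screen (Ambit) across a panel of 90 kinases, scoring test ligand displacement of each kinase's binding relative to control. The screen ran under reducing conditions with 7.5 mM DTT.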

[5] = target: Mitogen-activated protein kinase 9 (Homo sapiens) (UniProt P45984); assay: Binding affinity to human JNK2 at 500 nM by cell-based competition binding assay relative to control in presence of DTT; method in brief: as §2
[6] = tested on: Mast/stem cell growth factor receptor Kit (Homo sapiens), P10721 [D816V]; assay: Binding affinity to human KIT D816V mutant at 500 nM by cell-based competition binding assay relative to control in presence of DTT; method in brief: as §2
[7] = target: Focal adhesion kinase 1 (Homo sapiens) (UniProt Q05397); assay: Binding affinity to human PTK2 at 200 nM by cell-based competition binding assay relative to control in presence of DTT
[8] = target: Cyclin-dependent kinase 16 (Homo sapiens) (UniProt Q00536); assay: Binding affinity to human PCTK1 at 200 nM by cell-based competition binding assay relative to control in presence of DTT
[9] = target: Serine/threonine-protein kinase pim-2 (Homo sapiens) (UniProt Q9P1W9); assay: Binding affinity to human PIM2 at 200 nM by cell-based competition binding assay relative to control in presence of DTT
[10] = tested on: Tyrosine-protein kinase ABL1 (Homo sapiens), P00519 [E255K]; assay: Binding affinity to human ABL1 E255K mutant at 200 nM by cell-based competition binding assay relative to control in presence of DTT; method in brief: as §1
[11] = target: Tyrosine-protein kinase BTK (Homo sapiens) (UniProt Q06187); assay: Binding affinity to human BTK at 50 nM by cell-based competition binding assay relative to control in presence of DTT; method in brief: as §1
[12] = target: Macrophage colony-stimulating factor 1 receptor (Homo sapiens) (UniProt P07333); assay: Binding affinity to human CSF1R at 50 nM by cell-based competition binding assay relative to control in presence of DTT
Method in brief: (§3)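 Commercial (Ambit) competitive kinase-binding panel of 90 kinases measured the binding profile. Run under reducing conditions of 7.5 mM DTT. Binding is expressed relative to control.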

[13] = target: Casein kinase I isoform delta (Homo sapiens) (UniProt P48730); assay: Binding affinity to human CSNK1D at 50 nM by cell-based competition binding assay relative to control in presence of DTT; method in brief: as §3
[14] = tested on: Epidermal growth factor receptor (Homo sapiens), P00533 [L858R]; assay: Binding affinity to human EGFR L858R mutant at 50 nM by cell-based competition binding assay relative to control in presence of DTT; method in brief: as §3
[15] = target: T2, Serine/threonine-protein kinase STK11 (Homo sapiens) (UniProt Q15831); assay: Binding affinity to human LKB1 at 50 nM by cell-based competition binding assay relative to control in presence of DTT; method in brief: as §2
T2 sequence (whole entry): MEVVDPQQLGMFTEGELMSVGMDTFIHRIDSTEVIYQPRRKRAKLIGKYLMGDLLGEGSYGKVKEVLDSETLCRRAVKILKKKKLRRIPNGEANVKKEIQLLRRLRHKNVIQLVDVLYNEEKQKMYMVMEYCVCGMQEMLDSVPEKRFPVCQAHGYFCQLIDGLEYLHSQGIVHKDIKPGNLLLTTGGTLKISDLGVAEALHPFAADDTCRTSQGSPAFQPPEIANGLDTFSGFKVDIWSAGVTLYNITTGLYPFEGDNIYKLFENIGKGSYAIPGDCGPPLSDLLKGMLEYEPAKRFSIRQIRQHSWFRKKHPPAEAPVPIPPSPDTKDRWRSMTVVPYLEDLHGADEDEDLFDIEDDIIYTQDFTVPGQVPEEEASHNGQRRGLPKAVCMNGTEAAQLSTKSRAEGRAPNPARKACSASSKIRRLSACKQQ

[16] = target: Serine/threonine-protein kinase pim-1 (Homo sapiens) (UniProt P11309); assay: Binding affinity to human PIM1 at 50 nM by cell-based competition binding assay relative to control in presence of DTT
[17] = target: Receptor tyrosine-protein kinase erbB-2 (Homo sapiens) (UniProt P04626); assay: Binding affinity to human ERBB2 at 50 nM by cell-based competition binding assay relative to control in presence of DTT; method in brief: as §3
[18] = target: Fibroblast growth factor receptor 2 (Homo sapiens) (UniProt P21802); assay: Binding affinity to human FGFR2 at 50 nM by cell-based competition binding assay relative to control in presence of DTT; method in brief: as §3
[19] = target: Insulin receptor (Homo sapiens) (UniProt P06213); assay: Binding affinity to human INSR at 50 nM by cell-based competition binding assay relative to control in presence of DTT; method in brief: as §2

- Activity [1]: 98%
- Activity [2]: 2.2%
- Activity [3]: 68%
- Activity [4]: 52%
- Activity [5]: 87%
- Activity [6]: 1%
SMILES: CO[C@@H]1[C@H](N(C)C(=O)CCC(=O)NCCC(=O)NCCC(=O)NCCC(N)=O)C[C@H]2O[C@]1(C)n1c3ccccc3c3c4c(c5c6ccccc6n2c5c31)C(=O)NC4

- Activity [7]: 91%
- Activity [8]: 94%
- Activity [9]: 100%
- Activity [10]: 100%
SMILES: CO[C@@H]1[C@H](N(C)C(=O)CCC(=O)NCCC(=O)NCCC(=O)NCCC(=O)NCCC(=O)NCCC(=O)NCCC(=O)NCCC(=O)N[C@H]2CSSC[C@@H](C(=O)NCC(N)=O)NC(=O)CNC(=O)[C@H](Cc3ccccc3)NC(=O)[C@H](C(C)C)NC(=O)[C@H](CCCNC(=N)N)NC(=O)[C@H](Cc3ccccc3)NC(=O)[C@H](C(C)C)NC2=O)C[C@H]2O[C@]1(C)n1c3ccccc3c3c4c(c5c6ccccc6n2c5c31)C(=O)NC4 ({Staurosporine-Suc-βAla-βAla-βAla-βAla-βAla-βAla-βAla}-CVFRVFGCG-NH2; disulfide 1-8)

- Activity [11]: 98%
- Activity [12]: 83%
- Activity [13]: 100%
- Activity [14]: 100%
- Activity [15]: 100%
- Activity [16]: 79%
- Activity [17]: 100%
- Activity [18]: 86%
- Activity [19]: 92%
SMILES: CO[C@@H]1[C@H](N(C)C(=O)CCC(=O)NCCC(=O)NCCC(=O)NCCC(=O)NCCC(=O)NCCC(=O)NCCC(=O)NCCC(=O)N[C@H]2CNC(=O)C[C@@H](C(N)=O)NC(=O)CNC(=O)[C@H](Cc3ccccc3)NC(=O)[C@H](C(C)C)NC(=O)[C@H](CCCNC(=N)N)NC(=O)[C@H](Cc3ccccc3)NC(=O)[C@H](C(C)C)NC2=O)C[C@H]2O[C@]1(C)n1c3ccccc3c3c4c(c5c6ccccc6n2c5c31)C(=O)NC4 ({Staurosporine-Suc-βAla-βAla-βAla-βAla-βAla-βAla-βAla}-[Dap]VFRVFGD-NH2; lactam 1-8)
